We go through two compounds from ChEMBL document CHEMBL5316351, “Development of a Covalent Inhibitor of c-Jun N-Terminal Protein Kinase (JNK) 2/3 with Selectivity over JNK1” (J Med Chem, 2023).

Structures are written as SMILES. pIC50: −log10 of the molar value. Activity calls are given as the source filed them. The rule behind the calls is not given here.

The term inhibition denotes the drop in the measured response relative to a control, in per cent. Broadly, the pIC50 is the IC50 on a negative log10 scale, so that one unit is a factor of ten.

The target in data set [1] is T1, Mitogen-activated protein kinase 8 (Homo sapiens, UniProt P45983). As to the kind of experiment: Inhibition of JNK1 in human MM1.S cells at 1 uM by KiNativ Profiling analysis. It counts as cell-based. The procedure, abridged:
(§1)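 MM.1S cells treated with 1 μM compound, collected, PBS-washed, frozen; KiNativ lysate profiling with ATP/ADP-biotin probe labelling conserved catalytic lysine.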

Data set [2] has as its system MM1.S. As to the kind of experiment: Antiproliferative activity against human MM1.S cells assessed as inhibition of cell growth rate pretreated for 1 hr with JNK2 inhibitor, CC930 followed by incubation with drug and measured after 72 hrs by CellTiter-Glo luminescent assay. It counts as functional, cell-based. The procedure, abridged:
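MM.1S cells seeded 4000 cells/well, pretreated with 10 μM CC930, then exposed to inhibitor for 72 h; CellTiter-Glo luminescence, GR values from GR calculator; three biological replicates.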

Data set [3] has as its target T2, 1-phosphatidylinositol 3-phosphate 5-kinase (Homo sapiens, UniProt Q9Y2I7). Nature of the data set: Inhibition of wild type partial length human PIKFYVE (F1512 to C2098 residues) expressed in mammalian expression system at 1 uM by KinomeScan analysis. The procedure, abridged:
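KINOMEscan (ScanMAX) binding panel of >400 kinases, compound tested at 1 μM; reported as percent inhibition/score.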

The subject of data set [4] is MM1.S. Nature of the data set: Induction of apoptosis in human MM1.S cells assessed as increase in PARP cleavage at 0.5 to 2.5 uM incubated for 24 hrs by immunoblot analysis. It counts as functional, cell-based. The settings on record: dose 0.5-2.5 µM. A general note: In western blotting, separated proteins are transferred to a membrane and probed.
A short description of data set [5]: Antiproliferative activity against Bortezomib-resistant human ANBL-6 cells assessed as inhibition of cell growth incubated for 72 hrs by CellTiter-Glo luminescent assay. It counts as functional, cell-based. The conditions noted are these: ANBL-6, 72 h.
A short description of data set [6]: Antiproliferative activity against human HAP1 cells assessed as inhibition of cell growth incubated for 3 days by CellTiter-Glo luminescent assay. The conditions noted are these: HAP1, 72 h. It counts as functional, cell-based. (In general: Cellular ATP, detected with luciferase, serves as a proxy for viable cell number.)
In data set [7] the test system is MM1.S. As to the kind of experiment: Antiproliferative activity against human MM1.S cells assessed as inhibition of cell growth rate measured after 72 hrs by CellTiter-Glo luminescent assay. It counts as functional.
For data set [8], the target named is T3, Mitogen-activated protein kinase 9 (Homo sapiens, UniProt P45984). Nature of the data set: Covalent binding affinity to JNK2 in human MM1.S cells at 500 nM incubated for 6 hrs by biotin-JNK-IN-7 probe based pull-down competition based analysis. It counts as cell-based. In outline:
(§2)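 MM.1S cells exposed to compound or DMSO 6 h; lysed in HEPES pH 7.4/NP-40 buffer; lysates incubated with 1 μM biotin-JNK-IN-7 overnight at 4 °C then 2 h room temperature; streptavidin pull-down 2–3 h at 4 °C; bound JNK1/JNK2 detected by western blot.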
Target sequence in this assay (P45984 whole entry, looked up): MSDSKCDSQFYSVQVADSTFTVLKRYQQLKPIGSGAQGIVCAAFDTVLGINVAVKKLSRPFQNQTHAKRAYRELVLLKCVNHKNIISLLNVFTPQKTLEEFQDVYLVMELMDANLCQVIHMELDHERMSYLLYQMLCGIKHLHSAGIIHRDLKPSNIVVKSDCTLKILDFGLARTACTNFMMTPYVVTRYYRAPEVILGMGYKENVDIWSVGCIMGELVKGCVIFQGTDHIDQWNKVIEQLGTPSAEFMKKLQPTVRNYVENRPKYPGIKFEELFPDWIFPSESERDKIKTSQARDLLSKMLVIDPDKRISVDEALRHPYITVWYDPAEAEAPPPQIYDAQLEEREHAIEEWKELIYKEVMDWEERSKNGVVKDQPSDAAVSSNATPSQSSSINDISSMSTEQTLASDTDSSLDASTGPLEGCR

For data set [9], the target named is T4, Mitogen-activated protein kinase 14 (Homo sapiens, UniProt Q16539). Nature of the data set: Inhibition of Nano-Luc fused p38alpha (unknown origin) expressed in HEK293T cells pretreated for 3 hrs followed by K5-tarcer addition and measured after 1 hr by NanoBRET assay. It counts as cell-based. The conditions noted are these: time 4.0 hrs. In general terms: BRET reads energy transfer from a luciferase to a nearby fluorophore.
T4 sequence (Q16539 whole entry, the tested form may be a part): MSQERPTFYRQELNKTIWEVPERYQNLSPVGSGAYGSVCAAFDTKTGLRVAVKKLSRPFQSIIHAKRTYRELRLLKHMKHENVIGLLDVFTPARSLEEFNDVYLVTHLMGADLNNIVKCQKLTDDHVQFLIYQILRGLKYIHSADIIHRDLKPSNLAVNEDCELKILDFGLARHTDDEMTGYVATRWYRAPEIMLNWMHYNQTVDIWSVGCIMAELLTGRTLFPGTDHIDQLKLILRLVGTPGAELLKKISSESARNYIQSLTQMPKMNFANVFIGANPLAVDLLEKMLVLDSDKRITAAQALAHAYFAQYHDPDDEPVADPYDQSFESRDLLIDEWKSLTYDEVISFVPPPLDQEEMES

Data set [10] in a line: Antiproliferative activity against wild type human ANBL-6 cells assessed as inhibition of cell growth incubated for 72 hrs by CellTiter-Glo luminescent assay. It counts as functional, cell-based. The settings on record: ANBL-6, 72 h.
Data set [11] deals with MM1.S. Nature of the data set: Induction of apoptosis in human MM1.S cells at 250 nM by AnnexinV/PI staining based flow cytometry. It counts as functional, cell-based.
Data set [12] addresses T2, 1-phosphatidylinositol 3-phosphate 5-kinase. As to the kind of experiment: Inhibition of PIKFYVE in human MDA-MB-231 cells assessed as vacuole formation upto 4 uM measured after 3 days by bright field microscopy. It counts as cell-based. The settings on record: time 3.0 day. The procedure, abridged:
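MDA-MB-231 cells (DMEM, 10% FBS) seeded, next day treated with inhibitor or DMSO; after 3 days imaged by bright-field microscopy at 20× for vacuoles.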

The nature of data set [13]: Half life in mouse liver microsomes at 1 uM by LC-MS/MS analysis. It counts as ADME, Microsome.
A short description of data set [14]: Antiproliferative activity against JNK knock-out human HAP1 cells transfected with sgJNK#1 assessed as inhibition of cell growth incubated for 3 days by CellTiter-Glo luminescent assay. It counts as functional, cell-based. The settings on record: HAP1, 72 h.
The test system of data set [15] is MM1.S. It counts as functional, cell-based. The conditions noted are these: Homo sapiens, time 72.0 hrs.
Data set [16] concerns the target T3, Mitogen-activated protein kinase 9. As to the kind of experiment: Inhibition of JNK2 in human MM1.S cells at 1 uM by KiNativ Profiling analysis. It counts as cell-based. The procedure, abridged: as §1
Target sequence in this assay (P45984 whole entry, looked up): as the sequence (P45984 whole entry, looked up) above
The nature of data set [17]: Half life in human liver microsomes at 1 uM by LC-MS/MS analysis. It counts as ADME, Microsome.
The nature of data set [18]: Antiproliferative activity against JNK knock-out human HAP1 cells transfected with sgJNK#2 assessed as inhibition of cell growth incubated for 3 days by CellTiter-Glo luminescent assay. It counts as functional, cell-based. The settings on record: HAP1, 72 h.
Data set [19] addresses T4, Mitogen-activated protein kinase 14. Nature of the data set: Inhibition of GST-tagged human recombinant p38alpha expressed in Escherichia coli by Z'-LYTE assay.
Data set [20] addresses T3, Mitogen-activated protein kinase 9. As to the kind of experiment: Inhibition of His-tagged human recombinant JNK2 expressed in baculovirus expression system incubated for 1 hr in presence of ATP by Z'-Lyte assay relative to control.
Target sequence in this assay (P45984 whole entry, looked up): as above
Data set [21] relates to MM1.S. Nature of the data set: Induction of apoptosis in human MM1.S cells assessed as increase in caspase-3 cleavage at 0.5 to 2.5 uM incubated for 24 hrs by immunoblot analysis. It counts as functional, cell-based. The conditions noted are these: dose 0.5-2.5 µM.
The target in data set [22] is T1, Mitogen-activated protein kinase 8. As to the kind of experiment: Covalent binding affinity to JNK1 in human MM1.S cells at 2 uM incubated for 6 hrs by biotin-JNK-IN-7 probe based pull-down competition based analysis. It counts as cell-based. In outline:
as §2

Data set [23] can be described thus: Antiproliferative activity against human HAP1 cells transfected with sgGFP assessed as inhibition of cell growth incubated for 3 days by CellTiter-Glo luminescent assay. It counts as functional, cell-based. The conditions noted are these: HAP1, 72 h.
The target in data set [24] is Mitogen-activated protein kinase 10 (Homo sapiens) (UniProt P53779). Nature of the data set: Inhibition of JNK3 in human MM1.S cells at 1 uM by KiNativ Profiling analysis. It counts as cell-based. The procedure, abridged:
as §1

A short description of data set [25]: GSH reactivity in potassium phosphate buffer at pH 7.4 assessed as half life at 1 uM by LC-MS/MS analysis. It counts as ADME. The conditions noted are these: pH 7.4, 1 µM.
Data set [26] addresses T1, Mitogen-activated protein kinase 8. As to the kind of experiment: Inhibition of His-tagged human recombinant JNK1 expressed in insect cells incubated for 1 hr in presence of ATP by Z'-Lyte assay relative to control. The conditions noted are these: Insect cell.
For data set [27], the target named is T2, 1-phosphatidylinositol 3-phosphate 5-kinase. As to the kind of experiment: Inhibition of PIKFYVE in human SUM159 cells at 1 uM by KiNativ Profiling analysis. It counts as cell-based. The settings on record: SUM159PT. The procedure, abridged:
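SUM159 cells treated with 1 μM compound, collected, PBS-washed and frozen; lysates probed with ATP/ADP-biotin acyl probe labelling catalytic lysine (KiNativ); protection from labelling measured.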

Data set [28] concerns MM1.S. As to the kind of experiment: Antiproliferative activity against human MM1.S cells overexpressing wild type JNK2 assessed as inhibition of cell growth rate measured after 72 hrs by CellTiter-Glo luminescent assay. It counts as functional, cell-based.
The target in data set [29] is Mitogen-activated protein kinase 10 (Homo sapiens) (UniProt P53779). As to the kind of experiment: Inhibition of GST-tagged human recombinant JNK3 expressed in insect cells incubated for 1 hr in presence of ATP by Z'-lyte assay relative to control. The conditions noted are these: Insect cell.
Chain of Mitogen-activated protein kinase 10 (Homo sapiens) (P53779 whole entry, the tested form may be a part): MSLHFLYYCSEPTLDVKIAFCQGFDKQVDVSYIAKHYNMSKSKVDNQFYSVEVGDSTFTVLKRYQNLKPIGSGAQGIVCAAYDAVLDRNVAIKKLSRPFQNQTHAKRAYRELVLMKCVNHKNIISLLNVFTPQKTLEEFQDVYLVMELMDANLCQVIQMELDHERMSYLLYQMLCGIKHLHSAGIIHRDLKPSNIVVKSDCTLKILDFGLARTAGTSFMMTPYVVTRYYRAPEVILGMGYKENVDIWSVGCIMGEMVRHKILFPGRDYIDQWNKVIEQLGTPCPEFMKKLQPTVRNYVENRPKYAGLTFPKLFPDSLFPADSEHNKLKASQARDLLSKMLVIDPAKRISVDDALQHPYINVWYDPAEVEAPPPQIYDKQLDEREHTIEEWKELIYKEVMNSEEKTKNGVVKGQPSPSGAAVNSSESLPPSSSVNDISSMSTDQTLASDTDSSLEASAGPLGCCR
In data set [30] the target is T3, Mitogen-activated protein kinase 9. Nature of the data set: Inhibition of Nano-Luc fused JNK2 (unknown origin) expressed in HEK293T cells pretreated for 3 hrs followed by K5-tarcer addition and measured after 1 hr by NanoBRET assay. It counts as cell-based.
Target sequence in this assay (P45984 whole entry): as the sequence (P45984 whole entry, looked up) above

T2 sequence (Q9Y2I7 whole entry, the tested form may be a part): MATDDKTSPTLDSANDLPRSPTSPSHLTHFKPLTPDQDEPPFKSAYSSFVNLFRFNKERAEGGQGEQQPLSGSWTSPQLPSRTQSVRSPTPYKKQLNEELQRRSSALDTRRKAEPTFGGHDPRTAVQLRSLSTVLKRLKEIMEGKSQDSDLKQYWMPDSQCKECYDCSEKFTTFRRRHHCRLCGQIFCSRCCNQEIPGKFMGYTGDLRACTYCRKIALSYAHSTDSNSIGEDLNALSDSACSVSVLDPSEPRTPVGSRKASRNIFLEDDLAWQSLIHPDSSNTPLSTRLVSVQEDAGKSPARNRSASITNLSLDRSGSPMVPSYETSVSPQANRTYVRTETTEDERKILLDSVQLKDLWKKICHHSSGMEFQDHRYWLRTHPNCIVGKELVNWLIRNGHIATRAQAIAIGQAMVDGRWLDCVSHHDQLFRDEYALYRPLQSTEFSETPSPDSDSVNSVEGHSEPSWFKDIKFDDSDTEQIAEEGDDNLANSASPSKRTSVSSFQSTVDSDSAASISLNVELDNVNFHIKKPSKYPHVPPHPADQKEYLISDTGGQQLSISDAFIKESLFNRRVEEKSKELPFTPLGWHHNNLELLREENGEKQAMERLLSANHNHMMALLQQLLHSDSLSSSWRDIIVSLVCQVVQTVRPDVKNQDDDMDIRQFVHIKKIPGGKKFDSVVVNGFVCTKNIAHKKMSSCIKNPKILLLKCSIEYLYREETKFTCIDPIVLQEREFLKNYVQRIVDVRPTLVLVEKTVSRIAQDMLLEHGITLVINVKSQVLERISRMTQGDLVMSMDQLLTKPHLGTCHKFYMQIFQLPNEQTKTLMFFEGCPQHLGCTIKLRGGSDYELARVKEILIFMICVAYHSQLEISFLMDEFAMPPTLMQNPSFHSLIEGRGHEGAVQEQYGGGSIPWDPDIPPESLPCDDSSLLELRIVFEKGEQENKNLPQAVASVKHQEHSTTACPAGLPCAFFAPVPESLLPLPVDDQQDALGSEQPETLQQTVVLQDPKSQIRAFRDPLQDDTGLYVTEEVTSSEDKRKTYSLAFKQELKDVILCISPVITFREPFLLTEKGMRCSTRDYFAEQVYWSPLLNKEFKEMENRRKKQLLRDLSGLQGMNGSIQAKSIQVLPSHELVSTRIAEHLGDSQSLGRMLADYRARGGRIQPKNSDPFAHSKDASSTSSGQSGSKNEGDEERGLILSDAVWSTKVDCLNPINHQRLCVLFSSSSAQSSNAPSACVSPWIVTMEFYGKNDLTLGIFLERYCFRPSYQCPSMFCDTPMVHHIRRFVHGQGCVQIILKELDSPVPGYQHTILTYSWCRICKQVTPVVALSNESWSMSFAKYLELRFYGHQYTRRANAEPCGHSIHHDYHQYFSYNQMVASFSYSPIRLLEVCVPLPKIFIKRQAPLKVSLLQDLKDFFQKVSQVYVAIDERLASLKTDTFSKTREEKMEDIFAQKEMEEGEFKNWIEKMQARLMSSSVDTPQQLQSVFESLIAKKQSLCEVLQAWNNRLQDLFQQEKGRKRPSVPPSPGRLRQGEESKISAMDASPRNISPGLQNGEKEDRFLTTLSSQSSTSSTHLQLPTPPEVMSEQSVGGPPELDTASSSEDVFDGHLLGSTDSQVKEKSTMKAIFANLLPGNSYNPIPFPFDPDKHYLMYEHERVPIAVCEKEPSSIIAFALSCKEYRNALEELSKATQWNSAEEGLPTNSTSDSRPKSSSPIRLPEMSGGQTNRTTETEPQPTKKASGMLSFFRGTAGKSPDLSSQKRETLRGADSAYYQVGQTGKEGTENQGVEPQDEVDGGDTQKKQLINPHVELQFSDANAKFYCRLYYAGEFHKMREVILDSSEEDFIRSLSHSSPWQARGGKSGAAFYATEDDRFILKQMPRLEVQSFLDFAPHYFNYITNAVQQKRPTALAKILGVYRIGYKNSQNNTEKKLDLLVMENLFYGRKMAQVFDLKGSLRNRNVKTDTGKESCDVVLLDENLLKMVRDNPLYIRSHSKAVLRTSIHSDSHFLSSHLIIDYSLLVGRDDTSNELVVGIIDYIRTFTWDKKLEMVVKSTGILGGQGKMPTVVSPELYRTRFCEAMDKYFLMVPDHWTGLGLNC
T1 sequence (P45983 whole entry): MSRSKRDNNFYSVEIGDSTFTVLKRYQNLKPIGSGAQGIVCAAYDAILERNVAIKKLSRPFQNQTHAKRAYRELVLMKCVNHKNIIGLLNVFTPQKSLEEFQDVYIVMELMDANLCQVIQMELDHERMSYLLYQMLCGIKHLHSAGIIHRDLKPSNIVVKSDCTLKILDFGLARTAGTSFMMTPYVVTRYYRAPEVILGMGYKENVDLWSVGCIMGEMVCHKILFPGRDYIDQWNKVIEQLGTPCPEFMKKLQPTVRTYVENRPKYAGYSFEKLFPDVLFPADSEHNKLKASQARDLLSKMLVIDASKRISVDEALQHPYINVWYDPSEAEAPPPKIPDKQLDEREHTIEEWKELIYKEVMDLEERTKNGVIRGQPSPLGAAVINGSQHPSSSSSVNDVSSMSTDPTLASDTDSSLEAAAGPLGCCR

In the case of `C[C@H]1CN(C(=O)c2ccc(NC(=O)/C=C/CN(C)C)cc2)C[C@H]1Nc1nccc(-c2c(-c3ccccc3)nn3ccccc23)n1`, the inhibition result in data set [1], in data set [9], in data set [16] and in data set [24] was “Active” in each case. Moreover, the outcome in data set [2], in data set [4], in data set [8], in data set [11], in data set [15] and in [21] was Active. For the same compound, the outcome in data set [22] and in [28] was Active. The compound also came in with an inhibition in [3] of 44%. Further, the pIC50 in data set [5] is 7.02; in [6], 6.28; in data set [10], 6.92; in data set [14] it was 5.96; in [18], 6.07; in [19], 7.82. Besides, the negative logarithm of the IC50 (pIC50) in data set [23] is 6.01. Besides, in data set [7], the GR50 stood at 200 nM. Besides, the inhibition result in data set [12] and in data set [27] was “inactive” throughout. Moreover, the t1/2 stood at 11 min in data set [13], 16 min in [17] and 46 min in data set [25]. For the same compound, the Imax in data set [20] came out at 98%; in [26] it was 85%; in data set [29], 68%.

For the compound `C[C@H]1CN(C(=O)c2ccc(NC(=O)CCCN(C)C)cc2)C[C@H]1Nc1nccc(-c2c(-c3ccccc3)nn3ccccc23)n1`, the result in data set [7] was inactive. In data set [9], the inhibition entry was “Active”. For the same compound, the negative logarithm of the IC50 (pIC50) in data set [30] was 5.77; in [19] it was 7.82.
